pPAFAH FP inh – inhibitors of human plasma PAF acetylhydrolase (pPAFAH). Q13093. 330,000 tested, 1.5% active. inhibition, % at 3.39 µM. recombinant pPAFAH, FP-rhodamine probe fluorescence polarization. AID 463082;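 active means inhibition above the mean inhibition across the screen plus 3 SD, cut at about 25% in these data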;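 further: inhibitors block binding of the rhodamine activity-based probe so polarization drops; 0% = enzyme with DMSO and 100% = wells lacking pPAFAH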
PAFAH2 FP inh – inhibitors of human PAFAH2. Q99487. recombinant PAFAH2, FP-rhodamine activity probe, fluorescence polarization. inhibition, % at 3.39 µM. 340,000 tested, 0.99% active. AID 492956;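 active means inhibition above the mean over all tested compounds plus 3 SD, cut at about 30% in these data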;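 further: inhibitors block probe labeling of enzyme so polarization drops; 0% = enzyme with DMSO and 100% = wells lacking PAFAH2 protein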
Apaf-1 inh – blocks human Apaf-1 apoptosome activity; O14727; reconstituted apoptosome caspase-3 activity, DEVD-Rh110 fluorescence; inhibition, % at 20 µM; 330,000 tested, 0.71% active; AID 489030; active means inhibition of at least 40% at 20 µM;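 further: plate controls were DMSO wells for no effect and DEVD-CHO caspase inhibitor wells for full effect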
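System: Apoptosome proteins | Medium: Hepes pH 7.5 with detergent and BSA | Also added: Cytochrome c trigger plus (Z-DEVD)2-Rh110 caspase-3 substrate | Incubation: 30 min compound preincubation, 50 min activation, room temperature | Detection: Rhodamine 110 fluorescence at Ex 480/Em 540 nm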
PAFAH1B2 FP inh – inhibitors of human PAFAH1B2; P68402; recombinant PAFAH1B2, FP-rhodamine activity probe, fluorescence polarization; inhibition, % at 3.39 µM; 340,000 tested, 1.2% active; AID 492953;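 active means inhibition above the mean of all tested compounds plus 3 SD, cut at about 24% in these data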;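 further: 0% = enzyme with DMSO and 100% = wells lacking PAFAH1B2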
Target sequence (P68402 whole entry, looked up): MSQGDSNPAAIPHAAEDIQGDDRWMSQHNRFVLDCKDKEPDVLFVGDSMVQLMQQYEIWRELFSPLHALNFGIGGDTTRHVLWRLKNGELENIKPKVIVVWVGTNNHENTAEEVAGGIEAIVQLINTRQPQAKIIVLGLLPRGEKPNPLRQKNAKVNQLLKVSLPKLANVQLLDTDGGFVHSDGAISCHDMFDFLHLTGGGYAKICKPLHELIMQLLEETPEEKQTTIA
PAFAH1B3 FP inh – blocks human PAF acetylhydrolase 1B catalytic subunit 3 | recombinant PAFAH1B3, FP-rhodamine probe, fluorescence polarization | inhibition, % at 3.39 µM | 340,000 tested, 0.28% active | AID 492972;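 active means inhibition above the screen-wide average of all tested compounds plus 3 SD, cut at about 25% in these data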;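 further: 0% = enzyme with DMSO only and 100% = wells lacking PAFAH1B3 protein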
Target sequence (Q15102 whole entry, looked up): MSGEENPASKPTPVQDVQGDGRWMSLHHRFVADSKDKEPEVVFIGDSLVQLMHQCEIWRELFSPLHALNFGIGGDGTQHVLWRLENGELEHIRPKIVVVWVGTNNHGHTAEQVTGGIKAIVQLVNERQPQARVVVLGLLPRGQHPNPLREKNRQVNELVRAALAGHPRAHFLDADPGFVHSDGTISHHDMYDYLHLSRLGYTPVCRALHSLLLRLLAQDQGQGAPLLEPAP
Active calls of the source: *; . = no result shown. Shown are actives, neighbours in structure and some others; about 3.1% of the full set was active somewhere.

SMILES | pPAFAH FP inh | PAFAH2 FP inh | Apaf-1 inh | PAFAH1B2 FP inh | PAFAH1B3 FP inh
CC(C)(C)c1ccc(C(=O)CC(Sc2ccc(Cl)cc2)C(=O)O)cc1 (configuration not stated) | 3 | 40* | 9 | 83* | 1
COc1cc(C=O)ccc1OCCSc1ccc(C)cc1 | 11 | 0 | 11 | 35* | 5
O=C1c2ccccc2C(=O)C1(O)O | 3 | . | 68* | . | .
COc1ccccc1CNC(=O)COC(=O)/C=C/c1ccc(OC(F)F)c(OC)c1 | 8 | 15 | -6 | -3 | 8
CCOc1cc(/C=C2\SC(=O)N(CC(=O)Nc3ccccc3F)C2=O)cc([N+](=O)[O-])c1O | 32* | 34* | 17 | 8 | 15
O=C1N(c2ccccc2)C(c2ccccc2)C12CCCCC2 (configuration not stated) | 0 | 0 | 18 | 32* | 10
Cc1ccc(S(=O)(=O)N2[C@@H](c3ccccc3F)C(C(=O)O)=CC[C@H]2c2ccc3c(c2)OCO3)cc1 | -2 | 4 | 9 | 18 | 5
COc1cccc(C(=O)NC(=S)N2CCN(c3ccc(C(F)(F)F)cc3[N+](=O)[O-])CC2)c1 | 26* | 1 | -6 | 2 | 7
CC(Sc1ccc(Br)cc1)C(N)=O (configuration not stated) | 5 | 6 | 7 | 37* | 4
O=C(Cn1cnc2ccccc2c1=O)N1CCN(S(=O)(=O)c2ccc(F)cc2)CC1 | 1 | -6 | -1 | 3 | 3
Cc1ccc(CNS(=O)(=O)c2cn(C)c(=O)n(C)c2=O)cc1 | -3 | -1 | -21 | 15 | 6
Cc1ccc(Nc2nc(N)nc(COC(=O)C3=COCCO3)n2)cc1 | -1 | 0 | -2 | 2 | -1
CC1(C)NC(=O)N(CCCCOc2ccc(Br)cc2Cl)C1=O | 3 | -5 | 10 | 24* | 7
COc1ccccc1CNC(=O)CCCNC(=O)Cn1cnc2sc(C)c(C)c2c1=O | 4 | 8 | -2 | 3 | 3
Cc1ccc(S(=O)(=O)N2CCN(C(=O)N(c3ccccc3)c3ccccc3)CC2)cc1 | 4 | 12 | 15 | 26* | 3
CC(C)(C)NC(=O)COC(=O)/C=C/c1ccccc1[N+](=O)[O-] | 32* | 29 | 1 | 0 | 5
Cc1cc(C)c([N+](=O)[O-])cc1-c1ccc(/C=N/c2c(-c3ccco3)nc3ccccn23)o1 | 32* | 17 | 25 | 5 | 8
O=C(CSc1n[nH]c(=O)[nH]c1=O)c1ccc(Cl)cc1Cl | 0 | 2 | -5 | 30* | 7
CC(C)(C)SCCNS(=O)(=O)c1ccc(C#N)cc1 | 9 | -4 | -18 | 19 | 8
CCc1ccc(N2CC(C)Cn3c2nc2c3c(=O)[nH]c(=O)n2C)cc1 (configuration not stated) | 34* | 6 | 0 | 6 | 0
COc1cc(/C=N/N(c2ccccc2)c2ccccc2)ccc1O | 27* | -1 | -1 | 6 | 12
Cc1cccc(C)c1-n1c(C)nn(-c2ncc(C(F)(F)F)cc2Cl)c1=O | -2 | -2 | -4 | 4 | 5
COc1ccc(Oc2coc3cc(OC(=O)c4cccs4)ccc3c2=O)cc1 | 1 | 7 | 14 | 6 | 3
CCOC(=O)C1CCN(C(=O)c2cccc(NS(=O)(=O)c3ccc(Br)cc3)c2)CC1 | 5 | 3 | 6 | 13 | 1
O=C(O)CCCN1C(=O)/C(=C\c2ccco2)SC1=S | . | 10 | . | -1 | 6
SMILES | pPAFAH FP inh | PAFAH2 FP inh | Apaf-1 inh | PAFAH1B2 FP inh | PAFAH1B3 FP inh
Cc1ccc(OCCNS(=O)(=O)c2ccc(Cl)cc2)cc1 | 3 | 9 | 10 | 24* | 5
Cc1cc(C(=O)O)ccc1-n1c(C)ccc1C | 50* | . | 25 | . | .
O=c1oc2c(-c3cccc(F)c3)cc(O)cc2s1 | 27* | -12 | 9 | 13 | 11
O=C(COC(=O)Cc1ccccc1[N+](=O)[O-])NCc1ccccc1Cl | -2 | 6 | 12 | 3 | 9
CCOCC(=O)OCC(=O)NC12CC3CC(CC(C3)C1)C2 | -2 | 1 | 8 | -2 | 2
O=C(COC(=O)c1cc[n+]([O-])cc1)Nc1cccc(F)c1 | 2 | 0 | -12 | 0 | 10
COc1ccc(NS(=O)(=O)c2cccc(-c3n[nH]c(=S)n3Cc3ccccc3)c2)cc1 | 27* | 2 | 10 | 14 | 8
O=C(O)c1ccc(N=Nc2c(O)[nH]c3cc(Cl)ccc23)cc1 | 5 | 5 | -10 | 10 | 13
Cc1ccc(C)c(NC(=O)Cc2nc(CNCC(C)C)cs2)c1 | 3 | -1 | -5 | 6 | 7
CC(C)(C)SCCNS(=O)(=O)c1ccc(Cl)cc1 | 31* | . | 17 | . | .
CC(=O)N1CC(C)Sc2ccc(S(=O)(=O)NC(C)c3ccccc3)cc21 (configuration not stated) | 1 | -2 | -7 | 6 | 3
C=C(C)CNC(=S)Nc1cccc2cnccc12 | -7 | -1 | -4 | 4 | 9
CS(=O)(=O)N(CC(=O)N1CCN(c2ccccc2)CC1)Cc1ccc(Cl)cc1 | 4 | 2 | -18 | 25* | -5
O=C1c2ccccc2C(=O)C12OC2c1cccc2ccccc12 (configuration not stated) | 5 | 19 | 94* | 16 | 65*
C=CCN1C(=O)c2ccc(C(=O)OCC(=O)N(CC)c3c(N)n(Cc4ccccc4)c(=O)[nH]c3=O)cc2C1=O | . | 1 | . | 3 | 3
Cc1ccc2cc(C3C(C#N)=C(N)Oc4c3ccc3cccnc43)c(=O)[nH]c2c1 (configuration not stated) | 27* | 13 | 27 | 9 | 10
CCCCn1c(N)c(N(CCOC)C(=O)c2ccc(N3CCCC3)c([N+](=O)[O-])c2)c(=O)[nH]c1=O | 6 | 3 | -1 | 7 | 2
CN(C)CCN(C(=O)c1ccc2c(c1)OCCO2)c1nc2cc3c(cc2s1)OCO3 | 3 | -3 | 4 | -1 | 8
O=C1CCC/C(=N/Nc2ccc(Cl)cc2)C1 | 27* | -2 | 11 | 3 | 4

Source: PubChem BioAssay (several laboratories)
